In ChEMBL document CHEMBL4014329, “Selective Inhibition of Escherichia coli RNA and DNA Topoisomerase I by Hoechst 33258 Derived Mono- and Bisbenzimidazoles” (J Med Chem, 2017):
Values after ≈ are worked out from the molar mass of the structure shown. Active and inactive are the calls of the source. The calls are words filed in the database; no cut-off is given here.

Columns and labels:
[1] = system: Staphylococcus epidermidis; assay: Antibacterial activity against Staphylococcus epidermidis ATCC 12384 after 24 hrs by microbroth dilution method; format: functional; conditions: ATCC 12384, 24 h
How it was run: (§1)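 Microbroth dilution per CLSI guidelines. Organisms grown in Mueller−Hinton broth at 37 °C with shaking to log phase, pelleted, resuspended in 0.85% saline to OD625 0.1. Final inoculum 5 × 10^5 CFU/mL; triplicate; 24 h at 37 °C. OD625 read; MIC = lowest concentration completely inhibiting growth versus untreated controls.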

Citrobacter freundii = assay: Antibacterial activity against Citrobacter freundii 4747CFAA after 24 hrs by microbroth dilution method; format: functional; how it was run: as §1
[2] = Binding affinity to dA60.dT60 B-DNA duplex (unknown origin) assessed as change in melting temperature at 10 uM by UV-vis spectrophotometric analysis
How it was run: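 UV melting of dA60·dT60 at 1 μM/duplex with compound at 10 μM. Buffer 10 mM sodium cacodylate, 0.1 mM EDTA, 100 mM NaCl, pH 7.0; duplex pre-annealed from 95 °C. Compound stocks in DMSO diluted into buffer. Heating at 0.2 °C/min, monitored at 260 nm, points every 1.0 °C; Tm taken from derivatives.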

Staphylococcus aureus [3] = assay: Antibacterial activity against methicillin-resistant Staphylococcus aureus A960649 after 24 hrs by microbroth dilution method; format: functional; conditions: A960649, 24 h
How it was run: (§2)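 Mueller-Hinton broth cultures grown at 37 °C with shaking to log phase, pelleted, resuspended in 0.85% saline to OD625 0.1. Broth microdilution per CLSI guidelines, final inoculum 5 × 10^5 CFU/mL, in triplicate, 24 h at 37 °C. Growth read as OD625. MIC is the lowest concentration giving complete growth inhibition versus untreated controls.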

Staphylococcus aureus [4] = assay: Antibacterial activity against Staphylococcus aureus ATCC 33591 after 24 hrs by microbroth dilution method; format: functional; conditions: ATCC 33591, 24 h; how it was run: as §1
Enterococcus faecalis = assay: Antibacterial activity against Enterococcus faecalis ATCC 29212 after 24 hrs by microbroth dilution method; format: functional; conditions: ATCC 29212, 24 h; how it was run: as §1
Enterobacter cloacae = assay: Antibacterial activity against Enterobacter cloacae ATCC 13047 after 24 hrs by microbroth dilution method; format: functional; conditions: ATCC 13047, 24 h; how it was run: as §1
[5] = Binding affinity to dA60.dT60 B-DNA duplex (unknown origin) assessed as induction of biphasic transition at <5 uM by UV-vis spectrophotometric analysis
Pseudomonas aeruginosa = assay: Antibacterial activity against Pseudomonas aeruginosa ATCC 27853 after 24 hrs by microbroth dilution method; format: functional; conditions: ATCC 27853, 24 h; how it was run: as §1
Klebsiella pneumoniae = assay: Antibacterial activity against Klebsiella pneumoniae NR15410 after 24 hrs by microbroth dilution method; format: functional; conditions: NR15410, 24 h; how it was run: as §1
Acinetobacter baumannii = assay: Antibacterial activity against Acinetobacter baumannii ATCC 19606 after 24 hrs by microbroth dilution method; format: functional; conditions: ATCC 19606 = CIP 70.34 = JCM 6841, 24 h; how it was run: as §1
Escherichia coli [6] = assay: Antibacterial activity against Escherichia coli ATCC 25922 after 24 hrs by microbroth dilution method; format: functional; conditions: ATCC 25922, 24 h; how it was run: as §1
Shigella flexneri = assay: Antibacterial activity against Shigella flexneri 2457NR517 after 24 hrs by microbroth dilution method; format: functional; conditions: 2457NR517, 24 h; how it was run: as §2
Staphylococcus aureus [7] = assay: Antibacterial activity against Staphylococcus aureus ATCC 29213 after 24 hrs by microbroth dilution method; format: functional; conditions: ATCC 29213, 24 h; how it was run: as §1
Staphylococcus aureus [8] = assay: Antibacterial activity against methicillin-resistant Staphylococcus aureus 33591 after 24 hrs by microbroth dilution method; format: functional; conditions: Staphylococcus aureus, 33591, 24 h; how it was run: as §2
Enterococcus faecium = assay: Antibacterial activity against Enterococcus faecium BM4105RF after 24 hrs by microbroth dilution method; format: functional; how it was run: as §2
Escherichia coli [9] = assay: Antibacterial activity against Escherichia coli K-12 after 24 hrs by microbroth dilution method; format: functional; conditions: K-12, 24 h; how it was run: as §1
DU-145 = assay: Cytotoxicity against human DU145 cells after 48 hrs by SRB assay; format: cell-based; conditions: Homo sapiens, DU-145, 48 h
How it was run: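 Cells cultured per ATCC protocols, seeded and grown 24 h (37 °C, 5% CO2), then treated in triplicate at final 20, 10, 5, 2.5, 1.25, 0.625 and 0.0625 μM for 48 h. Fixed with cold TCA (16% final, 4 °C, 1 h), stained with SRB in 1% acetic acid, dye solubilized in 10 mM Tris base, A560 read. IC50 derived; study in duplicate.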

Row | Compound | MIC [1] [µg/mL] | MIC (Citrobacter freundii) [µg/mL] | ΔTm [2] [°C] | MIC (Staphylococcus aureus [3]) [µg/mL] | MIC (Staphylococcus aureus [4]) [µg/mL] | MIC (Enterococcus faecalis) [µg/mL] | MIC (Enterobacter cloacae) [µg/mL] | Activity [5] | MIC (Pseudomonas aeruginosa) [µg/mL] | MIC (Klebsiella pneumoniae) [µg/mL] | MIC (Acinetobacter baumannii) [µg/mL] | MIC (Escherichia coli [6]) [µg/mL] | MIC (Shigella flexneri) [µg/mL] | MIC (Staphylococcus aureus [7]) [µg/mL] | MIC (Staphylococcus aureus [8]) [µg/mL] | MIC (Enterococcus faecium) [µg/mL] | MIC (Escherichia coli [9]) [µg/mL] | IC50 (DU-145) [µM]
1 | CCOc1ccc(-c2nc3ccc(N4CCN(C)CC4)cc3[nH]2)cc1 | > 32 | > 32 | 1.7 | > 32 | 16 to 32 (≈ 47.6 to 95.1 µM) | 16 (≈ 47.6 µM) | > 32 | Active | 16 (≈ 47.6 µM) | > 32 | > 32 | 16 (≈ 47.6 µM) | > 32 | 16 to 32 (≈ 47.6 to 95.1 µM) | > 32 | > 32 | 16 (≈ 47.6 µM) | –
2 | CN1CCN(c2ccc3nc(-c4ccc5nc(-c6ccc(O)cc6)[nH]c5c4)[nH]c3c2)CC1.Cl.Cl.Cl | – | – | – | – | 16 to 32 | 16 to 32 | – | – | 8 | – | – | 8 to 16 | – | > 32 | – | – | 8 | > 10
3 | CN1CCN(c2ccc3nc(-c4ccc(OCCCN)cc4)[nH]c3c2)CC1 | > 32 | > 32 | 3.3 | > 32 | > 32 | > 32 | > 32 | Active | > 32 | > 32 | > 32 | > 32 | > 32 | > 32 | > 32 | > 32 | > 32 | –
4 | COC(=O)c1cc(N2CCN(C)CC2)cc2[nH]c(-c3ccc(O)cc3)nc12 | > 32 | > 32 | 0 | > 32 | 16 to 32 (≈ 43.7 to 87.3 µM) | 16 to 32 (≈ 43.7 to 87.3 µM) | > 32 | Active | 16 (≈ 43.7 µM) | > 32 | > 32 | 16 (≈ 43.7 µM) | > 32 | 16 to 32 (≈ 43.7 to 87.3 µM) | > 32 | > 32 | 16 (≈ 43.7 µM) | –
5 | CN1CCN(c2ccc3nc(-c4ccc(OCCN=[N+]=[N-])cc4)[nH]c3c2)CC1 | > 32 | > 32 | 1.9 | > 32 | 16 to 32 (≈ 42.4 to 84.8 µM) | 16 to 32 (≈ 42.4 to 84.8 µM) | > 32 | Active | 16 (≈ 42.4 µM) | > 32 | > 32 | 16 (≈ 42.4 µM) | > 32 | ≥ 32 | > 32 | > 32 | 16 (≈ 42.4 µM) | –
6 | C#Cc1ccc(-c2cn(CCOc3ccc(-c4nc5ccc(N6CCN(C)CC6)cc5[nH]4)cc3)nn2)cc1 | > 32 | > 32 | 1.9 | > 32 | 16 (≈ 31.8 µM) | 16 to 32 (≈ 31.8 to 63.5 µM) | > 32 | Active | 16 (≈ 31.8 µM) | > 32 | > 32 | 16 (≈ 31.8 µM) | > 32 | 16 to 32 (≈ 31.8 to 63.5 µM) | > 32 | > 32 | 16 (≈ 31.8 µM) | –
7 | CN1CCN(c2ccc3nc(-c4ccc(OCc5cn(CCN=[N+]=[N-])nn5)cc4)[nH]c3c2)CC1 | > 32 | > 32 | 1.2 | > 32 | 16 to 32 (≈ 34.9 to 69.8 µM) | 16 to 32 (≈ 34.9 to 69.8 µM) | > 32 | Active | 16 (≈ 34.9 µM) | > 32 | > 32 | 16 (≈ 34.9 µM) | > 32 | 16 to 32 (≈ 34.9 to 69.8 µM) | > 32 | > 32 | 16 (≈ 34.9 µM) | –
